Source: ChEMBL document CHEMBL1127547, “Synthesis and biological activities of a new set of irreversibly acting 2-(4'-isothiocyanatobenzyl)imidazoline analogs in rat thoracic aorta” (J Med Chem, 1994)
Several values for one entry are separate records, joined by “and”; a condition that tells them apart may be missing. Equal entries are not always repeated.

What was measured:
Rattus norvegicus [1] = organism: Rattus norvegicus; experiment: Percent of maximal contractile response to compound with phenoxybenzamine pretreatment on rat thoracic aorta strips
In short: (§1)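 Rat aortic strips (male Sprague-Dawley) were pretreated with phenoxybenzamine 3×10^-6 M for 20 min and washed before cumulative analog curves were run. Responses were taken 20–30 min after each addition. Maximal contraction is expressed relative to 30 μM phenylephrine, obtained before pretreatment. Mean ± SEM, n = 4–7; Student's t test against the untreated control.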

Rattus norvegicus [2] = organism: Rattus norvegicus; experiment: Concentration that produces 50% of the maximal response to compound with phenoxybenzamine pretreatment on rat thoracic aorta strips; format: functional; in short: as §1
Rattus norvegicus [3] = organism: Rattus norvegicus; experiment: Percent of maximal contractile response to compound in rat thoracic aorta strips in the presence of PBZ and IDA
In short: (§2)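 Rat aortic strips were given PBZ for 20 min, then washed out and exposed to idazoxan for 60 min before cumulative analog curves (3×10^-8–10^-4 M). Readings were taken 35–45 min after each addition. Response is expressed as % of the 30 μM phenylephrine maximum. Mean ± SEM, n = 3–4.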

Rattus norvegicus [4] = organism: Rattus norvegicus; experiment: Percent of maximal contractile response to compound in rat thoracic aorta strips in the presence of nifedipine
In short: (§3)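 Aortic strips were pretreated with nifedipine 10^-6 M for 60 min. The stock was 0.01 M in EtOH, diluted in 0.01 M sodium phosphate, pH 7.4. Cumulative analog curves followed, read 35–45 min after each addition. Emax is expressed relative to the compound alone. Mean ± SEM, n = 3–4; paired comparison.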

Rattus norvegicus [5] = organism: Rattus norvegicus; experiment: Concentration that produces 50% of the maximal response to compound in rat thoracic aorta strips in the presence of PBZ and IDA; format: functional; in short: as §2
Rattus norvegicus [6] = organism: Rattus norvegicus; experiment: Percent of maximal contractile response to compound in rat thoracic aorta strips
In short: (§4)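 Helically cut thoracic aorta strips from male Sprague-Dawley rats (300–450 g) in a 10-mL water-jacketed bath of physiological salt solution. After 1 h equilibration, strips were primed with 10^-8 M phenylephrine, and a phenylephrine curve (10^-9 to 3×10^-5 M) was run. Cumulative analog curves were read 20–30 min after each addition. Emax is given relative to the 30 μM phenylephrine maximum. Mean ± SEM, n = 4–7.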

Rattus norvegicus [7] = organism: Rattus norvegicus; experiment: Concentration that produces 50% of the maximal response to compound in rat thoracic aorta strips; format: functional; in short: as §4
Rattus norvegicus [8] = organism: Rattus norvegicus; experiment: Concentration that produces 50% of the maximal response to compound in rat thoracic aorta strips in the presence of nifedipine; format: functional; in short: as §3
Rattus norvegicus [9] = organism: Rattus norvegicus; experiment: Concentration that produces 50% of the maximal response to compound without phenoxybenzamine pretreatment on rat thoracic aorta strips; format: functional; in short: as §4
Rattus norvegicus [10] = organism: Rattus norvegicus; experiment: Concentration that produces 50% of the maximal response to compound in rat thoracic aorta strips in the presence of PBZ and CIR; format: functional
Rattus norvegicus [11] = organism: Rattus norvegicus; experiment: Percent of maximal contractile response to compound without phenoxybenzamine pretreatment on rat thoracic aorta strips; in short: as §4
Rattus norvegicus [12] = organism: Rattus norvegicus; experiment: Percent of maximal contractile response to compound in rat thoracic aorta strips in the presence of PBZ and CIR
Rattus norvegicus [13] = organism: Rattus norvegicus; experiment: Percent of maximal contractile response to compound in rat thoracic aorta strips v
Rattus norvegicus [14] = organism: Rattus norvegicus; experiment: Concentration that produces 50% of the maximal response to compound in rat thoracic aorta strips in the presence of PBZ and IDA
Rattus norvegicus [15] = organism: Rattus norvegicus; experiment: Concentration that produces 50% of the maximal response to compound in rat thoracic aorta strips in the presence of PBZ and IDA at 1 uM; format: functional
In short: (§5)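 Strips were exposed to 30 nM PBZ for 20 min, washed out, then held in idazoxan for 1 h: 0.1 μM or 1 μM. Analog-induced contractions were read 20–30 min after addition and expressed against the 30 μM phenylephrine maximum obtained before treatment.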

Rattus norvegicus [16] = organism: Rattus norvegicus; experiment: Concentration that produces 50% of the maximal response to compound in rat thoracic aorta strips in the presence of calcium deficient buffer; format: functional
In short: (§6)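 Cumulative analog concentration-response curves were run on rat thoracic aorta strips in calcium-deficient PSS. Responses were read 35–45 min after each addition. Emax is relative to the maximal contraction of the compound alone in normal PSS. Mean ± SEM, n = 3–4; paired t test.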

Rattus norvegicus [17] = organism: Rattus norvegicus; experiment: Percent of maximal contractile response to compound in rat thoracic aorta strips presence of PBZ and CIR
Rattus norvegicus [18] = organism: Rattus norvegicus; experiment: Percent of maximal contractile response to compound in rat thoracic aorta strips in the presence of PBZ and IDA at 0.1 uM; in short: as §5
Rattus norvegicus [19] = organism: Rattus norvegicus; experiment: Concentration that produces 50% of the maximal response to compound in rat thoracic aorta strips in the presence of verapamil; format: functional
In short: (§7)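 Verapamil was given for 60 min before cumulative analog curves on rat aortic strips; the methods give 10^-5 M and the table footnote gives 10^-6 M. Responses were read 35–45 min after each addition. Emax is relative to the compound's own maximal contraction without verapamil. Mean ± SEM, n = 3–4.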

Rattus norvegicus [20] = organism: Rattus norvegicus; experiment: Percent of maximal contractile response to compound in rat thoracic aorta strips in the presence of calcium deficient buffer; in short: as §6
Rattus norvegicus [21] = organism: Rattus norvegicus; experiment: Percent of maximal contractile response to compound in rat thoracic aorta strips in the presence of verapamil; in short: as §7
Rattus norvegicus [22] = organism: Rattus norvegicus; experiment: Concentration that produces 50% of the maximal response to compound in rat thoracic aorta strips in the presence of PBZ and IDA at 0.1 uM; format: functional; in short: as §5
Rattus norvegicus [23] = organism: Rattus norvegicus; experiment: Percent of maximal contractile response to compound in rat thoracic aorta strips in the presence of PBZ and IDA at 1 uM; in short: as §5
[24] = Rattus norvegicus, Thoracic aorta, read-out: Emax
[25] = Rattus norvegicus, Thoracic aorta

Row | Structure (SMILES) | EC50 (Rattus norvegicus [2]) [µM] | EC50 (Rattus norvegicus [7]; [25]) [µM] | EC50 (Rattus norvegicus [8]) [µM] | EC50 (Rattus norvegicus [9]) [µM] | EC50 (Rattus norvegicus [10]) [µM] | Emax (Rattus norvegicus [1]) [%] | Emax (Rattus norvegicus [4]) [%] | Emax (Rattus norvegicus [6]; [24]) [%] | Emax (Rattus norvegicus [11]) [%] | Emax (Rattus norvegicus [12]) [%] | other results
1 | O=C(CCl)Nc1ccc(CC2=NCCN2)cc1 | 129 | – | – | 116 | – | 32 | – | – | 41 | – | –
2 | Cc1ccc(CC2=NCCN2)cc1 | – | – | – | 57 | – | 5 | – | – | 14 | – | –
3 | S=C=Nc1ccc(OCC2=NCCN2)cc1 | 47 | 17.2 | 52.1 | 69 | 16.4 | 117 | 11 | 100 | 108 | 117 | Emax (Rattus norvegicus [13]): 110%; EC50 (Rattus norvegicus [14]): 16.1 µM
4 | CN(C)CCc1ccc(N=C=S)cc1 | 33 | 16.8 | 48.5 | 41 | – | 113 | 29 | 100 | 98 | – | Emax (Rattus norvegicus [6]; rat, in vitro): 91% and 94%; EC50 (Rattus norvegicus [7]): 16.9 µM and 16.3 µM
5 | Nc1ccc(CC2=NCCN2)cc1 | 31 | – | – | 3 | – | 9 | – | – | 69 | – | –
6 | S=C=Nc1ccc(CC2=NCCN2)cc1 | 52 | – | 19.8 | 48 | 43 | 100 | 42 | 100 | 118 | – | EC50 (Rattus norvegicus [15]): 54 µM; EC50 (Rattus norvegicus [16]): 12.7 µM; Emax (Rattus norvegicus [17]): 94%; Emax (Rattus norvegicus [6]; rat, in vitro): 100%; Emax (Rattus norvegicus [18]): 104%; EC50 (Rattus norvegicus [7]): 45 µM and 5.8 µM; EC50 (Rattus norvegicus [19]): 21.4 µM; Emax (Rattus norvegicus [20]): 34%; Emax (Rattus norvegicus [21]): 48%; EC50 (Rattus norvegicus [22]): 54 µM; Emax (Rattus norvegicus [23]): 105%

Further lines, with some results ahead:

Row | EC50 (Rattus norvegicus [2]) [µM] | EC50 (Rattus norvegicus [7]; [25]) [µM] | EC50 (Rattus norvegicus [8]) [µM] | EC50 (Rattus norvegicus [9]) [µM] | EC50 (Rattus norvegicus [10]) [µM] | Structure (SMILES) | Emax (Rattus norvegicus [1]) [%] | Emax (Rattus norvegicus [4]) [%] | Emax (Rattus norvegicus [6]; [24]) [%] | Emax (Rattus norvegicus [11]) [%] | Emax (Rattus norvegicus [12]) [%] | other results
7 | 36 | 28.6 | 38.9 | 31 | 25.5 | S=C=Nc1ccc(Cc2ncc[nH]2)cc1 | 68 | 35 | 100 | 70 | 102 | Emax (Rattus norvegicus [3]): 79%; EC50 (Rattus norvegicus [5]): 40.9 µM
8 | 58 | – | – | 10 | – | S=C=Nc1ccc(CC2=NCCN2)cc1I | 28 | – | – | 31 | – | –
9 | – | – | – | 47 | – | O=C(CI)Nc1ccc(CC2=NCCN2)cc1 | 13 | – | – | 25 | – | –
10 | 29 | 18.3 | 67 | 29 | 14.9 | S=C=Nc1ccc(CCC2=NCCN2)cc1 | 102 | 21 | 100 | 107 | 100 | Emax (Rattus norvegicus [3]): 114%; EC50 (Rattus norvegicus [5]): 18.1 µM
